Laboratory results taken from ChEMBL document CHEMBL2346610, “N-Alkyldeoxynojirimycin derivatives with novel terminal tertiary amide substitution for treatment of bovine viral diarrhea virus (BVDV), Dengue, and Tacaribe virus infections” (Bioorg Med Chem Lett, 2013).
Active and inactive are the calls of the source. No cut-off for these calls is given here.

Key:
Tacaribe virus = test: Antiviral activity against Tacaribe virus infected in human Huh7.5 cells; format: functional, organism-based; details: Mammarenavirus tacaribeense, Huh-7
[1] = Cytotoxicity against BHK cells by MTT assay; format: cell-based, Mesocricetus auratus; details: hamster
[2] = test system: Bovine viral diarrhea virus 1; test: Antiviral activity against BVDV infected in MDBK cells assessed as reduction of viral yield; format: functional, organism-based; details: Bovine viral diarrhea virus isolates and strains
Method in brief: (§1)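 Assays were run in MDBK cells. BVDV antiviral activity was measured by virus yield reduction and reported as EC50. Cytotoxicity was measured by MTT assay and reported as CC50.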

[3] = Cytotoxicity against MDBK cells by MTT assay; format: cell-based, Bos taurus; details: cattle; method in brief: as §1
[4] = Cytotoxicity against human Huh7.5 cells by MTT assay; format: cell-based, Huh-7
Dengue virus = test: Antiviral activity against Dengue virus infected in BHK cells; format: functional, organism-based
[5] = test system: Bovine viral diarrhea virus 1; test: Reduction of BVDV E2 protein mobility rate infected in MDBK cells at EC50 after 22 hrs by Western blot analysis; format: functional, organism-based
Method in brief: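 MDBK cells were infected with BVDV at MOI 1 for 1 h, then mock-treated or compound-treated. Cells were harvested 22 h post-infection. Lysates were run on electrophoresis and Western blotted, detecting BVDV E2 glycoprotein and β-actin loading control simultaneously.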

Row | Compound | EC50 (Tacaribe virus) | CC50 [1] | EC50 [2] | CC50 [3] | CC50 [4] | EC50 (Dengue virus) | Activity [5]
1 | CC(C)(C)C(=O)N(CCCCCCN1C[C@H](O)[C@@H](O)[C@H](O)[C@H]1CO)C1C2CC3CC(C2)CC1C3 (stereo partly specified) | 0.5 µM | 192 µM | 0.31 µM | 180 µM | 125 µM | 0.125 µM | –
2 | CC(C)(C)OC(=O)NCCCCCCN1C[C@H](O)[C@@H](O)[C@H](O)[C@H]1CO | – | – | 2.5 µM | > 500 µM | – | – | Active
3 | CC(C)(C)C(=O)N(CCCCCCN1C[C@H](O)[C@@H](O)[C@H](O)[C@H]1CO)C1CCC1 | – | > 500 µM | 0.8 µM | > 500 µM | – | 1.9 µM | –
4 | CC(C)(C)C(=O)N(CCCCCCN1C[C@H](O)[C@@H](O)[C@H](O)[C@H]1CO)c1cc(F)ccc1F | 0.62 µM | > 500 µM | 0.4 µM | > 500 µM | > 500 µM | 5.4 µM | –
5 | CC(=O)N(CCCCCCN1C[C@H](O)[C@@H](O)[C@H](O)[C@H]1CO)C1CCCCC1 | 1 µM | > 500 µM | 0.28 µM | > 500 µM | > 500 µM | 14 µM | –
6 | CC(C)(C)C(=O)N(CCCCCCN1C[C@H](O)[C@@H](O)[C@H](O)[C@H]1CO)c1ccc(F)cc1F | 2.5 µM | > 500 µM | 0.25 µM | > 500 µM | > 500 µM | 2.2 µM | Active
7 | CC(C)(C)C(=O)N(CCCCCCN1C[C@H](O)[C@@H](O)[C@H](O)[C@H]1CO)C1CCCCCC1 | 1 µM | > 500 µM | 0.4 µM | > 500 µM | > 500 µM | 0.8 µM | –
8 | OC[C@@H]1[C@@H](O)[C@H](O)[C@@H](O)CN1CCCCCCN(C1CCCCC1)C1CCCCC1 | – | – | 6.3 µM | > 500 µM | – | – | Active
9 | CC(C)(C)C(=O)N(CCCCCCN1C[C@H](O)[C@@H](O)[C@H](O)[C@H]1CO)C12CC3CC(CC(C3)C1)C2 | 0.21 µM | > 500 µM | 0.21 µM | 420 µM | 170 µM | 1.38 µM | –
10 | CC(C)(C)C(=O)N(CCCCCCN1C[C@H](O)[C@@H](O)[C@H](O)[C@H]1CO)C1CCCC1 | 4 µM | > 500 µM | 0.85 µM | > 500 µM | > 500 µM | 2 µM | –
11 | CC(C)(C)C(=O)N(CCCCCCN1C[C@H](O)[C@@H](O)[C@H](O)[C@H]1CO)C1CCCCCCC1 | 0.29 µM | 208 µM | 0.24 µM | 270 µM | 150 µM | 0.8 µM | –
12 | CC1CCCCC1NCCCCCCN1C[C@H](O)[C@@H](O)[C@H](O)[C@H]1CO (stereo partly specified) | – | – | > 100 µM | > 500 µM | – | – | inactive
13 | C[C@H]1CCCC[C@@H]1OCCCCCCN1C[C@H](O)[C@@H](O)[C@H](O)[C@H]1CO | – | – | 3.3 µM | – | – | – | –
14 | CC(C)(C)CC(=O)N(CCCCCCN1C[C@H](O)[C@@H](O)[C@H](O)[C@H]1CO)C1CCCCC1 | 0.4 µM | > 500 µM | 0.18 µM | > 500 µM | > 500 µM | 1.5 µM | Active
15 | CC1CCCCC1N(CCCCCCN1C[C@H](O)[C@@H](O)[C@H](O)[C@H]1CO)C(=O)C(C)(C)C (stereo partly specified) | 0.2 µM | > 500 µM | 0.22 µM | > 500 µM | 310 µM | 0.32 µM | Active
16 | CC1CCCCC1N(CCCCCCN1C[C@H](O)[C@@H](O)[C@H](O)[C@H]1CO)C(=O)OC(C)(C)C (stereo partly specified) | 0.3 µM | 230 µM | 0.4 µM | 250 µM | 240 µM | 0.3 µM | Active
17 | CC(=O)N(CCCCCCN1C[C@H](O)[C@@H](O)[C@H](O)[C@H]1CO)c1ccc(F)cc1F | – | – | 6 µM | > 500 µM | – | – | Active
18 | CC(C)(C)C(=O)N(CCCCCCN1C[C@H](O)[C@@H](O)[C@H](O)[C@H]1CO)C1CCCCC1 | 0.2 µM | > 500 µM | 0.2 µM | > 500 µM | 500 µM | 0.28 µM | Active
19 | CC(C)(C)C(=O)N(CCCCCCN1C[C@H](O)[C@@H](O)[C@H](O)[C@H]1CO)C1CC1 | – | > 500 µM | 3.75 µM | > 500 µM | – | 8.8 µM | Active
20 | CC(=O)N(CCCCCCN1C[C@H](O)[C@@H](O)[C@H](O)[C@H]1CO)c1cc(F)ccc1F | – | – | 5 µM | > 500 µM | – | – | –
